Reference: ChEMBL document CHEMBL1155539, “Discovery of 4-[1-[([1-[4-(trifluoromethyl)benzyl]-1H-indol-7-yl]carbonyl)amino]cyclopropyl]benzoic acid (MF-766), a highly potent and selective EP4 antagonist for treating inflammatory pain” (Bioorg Med Chem Lett, 2010)

Key:
[1] = target: T1, Prostaglandin D2 receptor 2 (Homo sapiens, UniProt Q9Y5Y4); assay: Displacement of [3H]PGD2 from human Prostanoid DP2 receptor expressed in HEK293-EBNA cells after 60 mins by scintillation counting; type: cell-based
T1 sequence (Q9Y5Y4 whole entry): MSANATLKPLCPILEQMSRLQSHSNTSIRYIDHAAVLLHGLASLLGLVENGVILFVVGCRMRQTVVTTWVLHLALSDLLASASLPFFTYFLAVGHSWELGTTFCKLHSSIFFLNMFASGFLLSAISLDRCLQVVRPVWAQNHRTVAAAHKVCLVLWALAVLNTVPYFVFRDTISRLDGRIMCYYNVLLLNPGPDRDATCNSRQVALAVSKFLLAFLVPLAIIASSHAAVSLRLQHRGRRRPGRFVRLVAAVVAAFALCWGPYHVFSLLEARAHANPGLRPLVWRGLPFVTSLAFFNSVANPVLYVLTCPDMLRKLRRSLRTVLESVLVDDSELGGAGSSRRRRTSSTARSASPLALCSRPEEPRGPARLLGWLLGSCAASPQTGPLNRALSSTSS

[2] = target: Prostacyclin receptor (Homo sapiens, UniProt P43119); assay: Displacement of [3H]iloprost from human prostanoid IP receptor expressed in HEK293-EBNA cells after 60 mins by scintillation counting; type: cell-based
[3] = target: T2, Prostaglandin E2 receptor EP4 subtype (Homo sapiens, UniProt P35408); assay: Antagonist activity at human prostanoid EP4 receptor expressed in HEK293 cells assessed as inhibition of PGE2-induced cAMP accumulation by scintillation proximity assay; type: functional, cell-based
Outline: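 Read-out was inhibition of PGE2-induced cAMP accumulation at EP4. Values are means from at least two independent experiments.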

[4] = target: T2, Prostaglandin E2 receptor EP4 subtype; assay: Antagonist activity at prostanoid EP4 receptor in human whole blood assessed as inhibition of TNF-alpha-induced IP-10 release in presence EP4 agonist L-000902688; type: functional, tissue-based
[5] = Metabolic stability in dog hepatocytes; type: ADME, cell-based, Canis lupus familiaris, Hepatocyte
[6] = Bioavailability in Sprague-Dawley rat at 5 mg/kg, iv and 20 mg/kg, po; type: ADME, organism-based; settings: in vivo
Outline: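 Sprague-Dawley rats dosed iv at 5 mg/kg and po at 20 mg/kg. The iv group was n = 2 males given the free acid in 60% PEG 200 at 1 mL/kg. PK parameters were derived from plasma levels.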

[7] = system: Rattus norvegicus; assay: Antiinflammatory activity in rat assessed as inhibition of complete Freund's adjuvant-induced paw swelling administered daily once 9 days after adjuvant challenge measured on day 18; type: functional; settings: read-out: ED50
Outline: (§1)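 Rat adjuvant-induced arthritis model with daily dosing in mg/kg/day. Dose groups were 0, 0.001, 0.01, 0.1 and 1 mg/kg, plus a non-AIA control group. Primary and secondary paw swelling were scored as % inhibition relative to vehicle-treated arthritic rats, and ED50 was estimated from the dose–response.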

[8] = system: Rattus norvegicus; assay: Antiinflammatory activity in rat assessed as inhibition of complete Freund's adjuvant-induced primary paw swelling at 0.001 to 1 mg/kg administered daily once 9 days after adjuvant challenge measured on day 18; type: functional; design: scale not given: the % may be the effect or the level left; settings: dose mg/kg 0.001-1; outline: as §1
[9] = target: T3, Prostaglandin E2 receptor EP1 subtype (Homo sapiens, UniProt P34995); assay: Displacement of [3H]PGE2 from human prostanoid EP1 receptor expressed in HEK293-EBNA cells after 60 mins by scintillation counting; type: cell-based
T3 sequence (P34995 whole entry): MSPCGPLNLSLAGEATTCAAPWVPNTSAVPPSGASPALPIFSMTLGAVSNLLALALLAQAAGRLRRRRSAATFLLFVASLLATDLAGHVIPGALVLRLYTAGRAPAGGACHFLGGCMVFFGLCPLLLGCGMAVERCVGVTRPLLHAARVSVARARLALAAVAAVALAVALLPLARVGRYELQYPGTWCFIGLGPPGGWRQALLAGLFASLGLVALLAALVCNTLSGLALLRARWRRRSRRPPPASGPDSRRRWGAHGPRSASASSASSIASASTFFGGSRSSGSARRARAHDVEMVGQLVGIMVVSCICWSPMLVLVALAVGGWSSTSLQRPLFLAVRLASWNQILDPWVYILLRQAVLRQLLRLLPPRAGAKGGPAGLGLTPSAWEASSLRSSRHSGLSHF

[10] = system: Canis familiaris; assay: Bioavailability in Beagle dog at 1 mg/kg, iv and 4 mg/kg, po; settings: in vivo

T2 sequence (P35408 whole entry): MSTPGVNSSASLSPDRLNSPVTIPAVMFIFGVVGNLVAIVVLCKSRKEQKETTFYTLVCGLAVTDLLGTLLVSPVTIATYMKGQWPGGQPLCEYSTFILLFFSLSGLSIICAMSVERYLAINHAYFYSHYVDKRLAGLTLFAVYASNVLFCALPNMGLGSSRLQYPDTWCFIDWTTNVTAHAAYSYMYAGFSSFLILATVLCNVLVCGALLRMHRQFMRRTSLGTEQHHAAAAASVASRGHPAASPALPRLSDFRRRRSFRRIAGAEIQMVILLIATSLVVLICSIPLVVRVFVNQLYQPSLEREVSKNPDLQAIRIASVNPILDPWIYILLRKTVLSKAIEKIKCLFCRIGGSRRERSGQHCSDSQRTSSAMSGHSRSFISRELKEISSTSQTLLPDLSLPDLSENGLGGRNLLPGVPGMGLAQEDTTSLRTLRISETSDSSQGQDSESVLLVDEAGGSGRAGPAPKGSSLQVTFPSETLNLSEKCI
Sequence of Prostacyclin receptor (P43119 whole entry): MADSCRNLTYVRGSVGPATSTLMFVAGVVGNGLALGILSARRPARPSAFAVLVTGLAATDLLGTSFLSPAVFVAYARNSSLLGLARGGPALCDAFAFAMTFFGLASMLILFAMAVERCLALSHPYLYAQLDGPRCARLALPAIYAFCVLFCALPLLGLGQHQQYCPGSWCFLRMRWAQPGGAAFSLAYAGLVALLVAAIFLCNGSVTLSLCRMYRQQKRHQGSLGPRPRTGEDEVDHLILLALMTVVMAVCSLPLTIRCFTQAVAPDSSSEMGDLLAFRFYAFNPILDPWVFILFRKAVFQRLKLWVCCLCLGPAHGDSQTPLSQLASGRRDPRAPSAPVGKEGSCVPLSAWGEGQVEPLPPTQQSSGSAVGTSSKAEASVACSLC

Ki [1]: > 21 µM | Ki [2]: > 22 µM | IC50 [3]: 0.0013 µM | IC50 [4]: 0.0095 µM | Stability [5]: Stable | bioavailability [6]: 86% | Ki [9]: 20 µM | F [10]: 74%
Structure (SMILES): O=C(O)c1ccc(C2(NC(=O)c3cccc4ccn(Cc5ccc(C(F)(F)F)cc5)c34)CC2)cc1
ED50 [7]: 0.004 mg/kg/day | Activity [8]: 70%
